Measured values taken from the RNAGym collection of RNA variant scans (doi:10.1126/science.aae0568).
Variants at the floor of the assay were thinned out.

B1: tRNA (parent)
chain: GUUCCGUUGGCGUAAUGGUAACGCGUCUCCCUCCUAAGGAGAAGACUGCGGGUUCGAGUCCCGUACGGAACG

Variants of: B1
Test: yeast fitness relative to wild type (ratio to wild type); higher = fitter; tRNA-Arg(CCU), competitive growth, 37 C, YPD
Summary of the method: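 The tRNA-Arg(CCU) gene variants were made by chemical synthesis with a 3% per-site mutation rate at 69 sites and inserted at the native genomic locus of Saccharomyces cerevisiae. After pooling, the strains were competed in YPD at 37°C for 24 hours in six parallel replicates. Gene amplicons from the start population and each end population were read by 100-nucleotide paired-end sequencing, and Darwinian fitness relative to wild type was taken from genotype frequency changes. Genotypes needed ≥ 100 starting reads, and estimates < 0.5 were set to 0.5.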

First: GUUCCGUUGGCGUAAUGGUAGAGCGUCUCCCUCCUAAGGAGAAGACUGCGGGUUAGAGUCCCGUACCGAACG [A21G C22A C55A G67C]
Second: GUUCCGUUGGCGUAAUGGUAGCGCGUCUCCCUCCUAAGGAGAAGACUGCGGGUUCGGGUCCCGUACGGAACG [A21G A57G]
The yeast fitness of the first is lower: at most 0.5 for the first, 0.875 for the second.

First: GUUCCGUUGGCGUAAUGGUAGCGCGUCUCCCUCCUAAGGAGAAGACUGCGGGUUCGUGUCCCGUACGGAACG [A21G A57U]
Second: GUUCCGUUGGCGUAAUGGUAGUGCGUCUCCCUCCUGAGGAGAAGACUGCGGGCUCGCGUCCCGUACGGUACG [A21G C22U A36G U53C A57C A69U]
The yeast fitness of the first is higher: 0.97 for the first, at most 0.5 for the second.

First: GUUCCGUUGGCGUAAUGGUAGCGCGUGUCCGUCCUAAGGAGAAGACUGCGGGUUCGAGUCCCGUACGGAACG [A21G C27G C31G]
Second: GUUCCGUUGGCGUAAUGGUAGCGCGUCUCCCUCCUAAGGAGAAGGCUGCGGGUUCGAGUCCCGUCCGGAACG [A21G A45G A65C]
The yeast fitness of the first is lower: 0.523 for the first, 0.977 for the second.

First: GUUCCGUUGGCGUAAUGGUAGCGCGUCUCCCUCCUAAGGAGUAGACUGCGGGUUCGAGUCCCGUAUGGAACG [A21G A42U C66U]
Second: GUUCCGUUGGCGUAAUGGUAGCGCGUAUCCCUCGUAAAGAGAAGACUGCGGGUUCGAGUCCCCUACGGAACG [A21G C27A C34G G38A G63C]
The yeast fitness of the first is higher: 0.56 for the first, at most 0.5 for the second.

Compared with GUUCCGUUGGCGUAAUGGUAGCGCGUCUCCCUCCUAAGGAGGAGACUGCGGGUUCGAGUCCCGUAGGGAACG [A21G A42G C66G], GUUCCGUUGGCGUAAUGGUAGCGCGUUUCCCUCCUAAGGAGAAGACUGCGGGUUAGAGUCCCGUACGGAACG [A21G C27U C55A] is higher in yeast fitness: at most 0.5 for the first, 0.701 for the second.

Going from GUUCCGUUGGCGUAAUGGUAGCGCGUCUCCCUCCUAAGGAGUAGACUGCGGGUUCGAGUCCCGUACGGAACG [A21G A42U] to GUUCCGUUGGCGUAAUGGUAGCGCGUGUCCCUCCUAAGGAGAAGACUGUGGGUUCGAGUCCCGUACGGAACG [A21G C27G C49U], the yeast fitness falls from 0.839 to 0.557.

Compared with GUUCCGUUGGCGUAAUGGUAGGGCGUCUCCCUCCGCAGGAGAAGACUGCGGGUUCGAGUCCCGUACGGAACG [A21G C22G U35G A36C], GUUCCGUUGGCGUAAUGGUAGCGCGUAUCCCUCCUAUGGAGAAGACUGCAGGUUCGAGUCCCGUACGGAACG [A21G C27A A37U G50A] is lower in yeast fitness: 0.746 for the first, 0.531 for the second.

First: GUUCCGUUGGCGUAAUGGUAGCGCGUCUCCCUCCUAAGGAGAAGCCUGCGGGUUCGAGCCCCGUACGGAACG [A21G A45C U59C]
Second: GUUCCGUUGGCGUAAUGGUAGCGCGUCUCCCUCCUAAGGAGACGACUGCGGGUUCGAGUCCCGUACGGUCCG [A21G A43C A69U A70C]
The yeast fitness of the first is lower: 0.732 for the first, 0.762 for the second.

Compared with GUUCCGUUGGCGUAAUGGUAGUGCGUCUCGCUCCUAAGGAGAAGACUGCGAGUUCGAGUCCCGUACGGAACG [A21G C22U C30G G51A], GUUCCGUUGGCGUAAUGGUAGCGCGUCUCCCUCCUAAGGAGAAGGCUGCGGGUUCGAGUCCCGUACAGAACG [A21G A45G G67A] is higher in yeast fitness: 0.538 for the first, 1 for the second.

First: GUUCCGUUGGCGUAAUGGUAGCGCGUAUCCCUCCUUAGGGGAAGACUGCGGGUUCGAGUCCCGUACGGAACG [A21G C27A A36U A40G]
Second: GUUCCGUUGGCGUAAUGGUAGCGCGUCUCCCUCCUAAGGAGAAGACUGCGGGUUCGAGUCCCGUCCGGAACG [A21G A65C]
The yeast fitness of the first is lower: 0.587 for the first, 0.924 for the second.

First: GUUCCGUUGGCGUAAUGGUAGCGCGUCUCCCUCCUAAGGAGAAGACUGCGGGUUCGAGUCCCGUUCGGAACG [A21G A65U]
Second: GUUCCGUUGGCGUAAUGGUAGCGCGUCUCCCUCCUAAGGAGACGACUGCGGGUUCGAGUCCCGUACGGAUCG [A21G A43C A70U]
The yeast fitness of the first is higher: 0.848 for the first, 0.712 for the second.

GUUCCGUUGGCGUAAUGGUAGCGGGUCUCCCUCCUAUGGAGAAGACUGAGGGUUCGAGUCCCGUACGGAACG [A21G C24G A37U C49A] and GUUCCGUUGGCGUAAUGGUAGCGCGUCUCCCUCCUAAGGAGACGACUGCGGGUUCGAGUGCCGUACGCAACG [A21G A43C C60G G68C] cannot be ordered by yeast fitness: at most 0.5 for the first, at most 0.5 for the second.

First: GUUCCGUUGGCGUAAUGGUAGCGCGUUUCCCUCCUAACGAGAAGACUGCGGGUUCGAGUCCCGUACGCAACG [A21G C27U G38C G68C]
Second: GUUCCGUUGGCGUAAUGGUAGCGCGUCUCCCUCCUAAGGAGAAGUCUGCGGGUUCGAGUCCCGUUCGGAACG [A21G A45U A65U]
The yeast fitness of the first is lower: at most 0.5 for the first, 0.674 for the second.

Compared with GUUCCGUUGGCGUAAUGGUAGUGCGUCUCCCCACUAGGGAGAAGACUGCGGGUUCGCGUCCCGUACGGAACG [A21G C22U U32C C33A A37G A57C], GUUCCGUUGGCGUAAUGGUAGCGCGUGUUCCUCCGAAGGAGAAGACUGCGGGUUCGAGUCCCGUACGGAACG [A21G C27G C29U U35G] is higher in yeast fitness: at most 0.5 for the first, 0.552 for the second.

Going from GUUCCGUUGGCGUAAUGGUAGUGCGUCUGCCUCCUAAGGAGAAGCCUGCGGGUUCGAGUCCCGUACGGAACG [A21G C22U C29G A45C] to GUUCCGUUGGCGUAAUGGUAGCGCGUCUCCCUCCUAAGGAGAAGUCUGCGGGUUCGAGUCCCGUACGGUACG [A21G A45U A69U], the yeast fitness rises from 0.515 to 1.07.

First: GUUCCGUUGGCGUAAUGGUAGUGCGUCUCCCUCCUAAGGACAAGACUGCGGGUUCGAGUCCCGUACGGAACG [A21G C22U G41C]
Second: GUUCCGUUGGCGUAAUGGUAGCGCGUCUCCCUCCUAAGGAGAAGACUGCGGGUUCGAGUCCCGUACGGCACG [A21G A69C]
The yeast fitness of the first is lower: 0.66 for the first, 0.932 for the second.

Going from GUUCCGUUGGCGUAAUGGUAGCGCGUCUCCCUCCUAAGGAGAAGGCUGCGGGUUCGAGUCCCGUACGGAACG [A21G A45G] to GUUCCGUUGGCGUAAUGGUAGCGCGUCUCCCUCCUAAGGAGAAGCCUGCGGGUUCGAGUCCCGUACGGAACG [A21G A45C], the yeast fitness falls from 0.91 to 0.89.

Going from GUUCCGUUGGCGUAAUGGUAGCGCGUCUCCCUCCUAAGGAGAAGUCUGCGGGUUCGAGUCCCGUACGGAACG [A21G A45U] to GUUCCGUUGGCGUAAUGGUAGUGUGUCUCCCUCCUAUGGAGAAGGGUGCGGGUUCGAGUCCCGUACGCAACG [A21G C22U C24U A37U A45G C46G G68C], the yeast fitness falls from 0.902 to at most 0.5.

With GUUCCGUUGGCGUAAUGGUAGUGCGUCUCCCUCCUAAGGAGAAGACUGCGGGUUCGAGUCCCGUAUGCAACG [A21G C22U C66U G68C] the yeast fitness was at most 0.5.
